This is an account of results in ChEMBL document CHEMBL1124512, “Synthesis of 3-deazaneplanocin A, a powerful inhibitor of S-adenosylhomocysteine hydrolase with potent and selective in vitro and in vivo antiviral activities” (1989).

In brackets after ≈: the same amount, converted by molar mass. Several values for one entry are separate records, joined by “and”; a condition that tells them apart may be missing. Identical values can stand only once.

Experiment [1] can be described thus: Ratio of minimum toxic compound concentration to inhibitory dose against vesicular stomatitis viral strain Indiana in L929 cell line. It counts as functional. A digest of the protocol:
(§1)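 Selectivity index is the minimum toxic drug concentration (μg/mL) divided by the ID50 for inhibition of the virus-induced cytopathogenic effect.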

Experiment [2] concerns Vesicular stomatitis virus. Nature of the experiment: (§2) Viral rating activity against vesicular stomatitis viral strain Indiana in L929 cell line. It counts as functional. A digest of the protocol: (§3)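 Virus rating is a weighted score combining the degree of inhibition of the virus-induced cytopathogenic effect with the degree of cytotoxicity. USAMRIID ratings were multiplied by 3 to convert them to the Ehrlich scale.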

Experiment [3] is described as follows: Ratio of minimum toxic compound concentration to inhibitory dose against Parainfluenza type 3 viral strain Huebner C243 in H.Ep-2 cell line. Type of experiment: functional. A digest of the protocol:
as §1

Experiment [4] concerns Human respirovirus 3. Nature of the experiment: Viral rating activity against Parainfluenza type 3 viral strain Huebner C243 in H.Ep-2 cell line. It counts as functional. A digest of the protocol: as §3
Experiment [5] relates to Yellow fever virus. As to the kind of experiment: Viral rating activity against yellow fever viral strain Asibi in vero cell line. It counts as functional. A digest of the protocol:
as §3

Experiment [6] deals with Vesicular stomatitis virus. Nature of the experiment: Inhibitory dose against vesicular stomatitis viral strain Indiana in L929 cell line. Type of experiment: functional.
Experiment [7] has as its system Mus musculus. As to the kind of experiment: In vivo anti-viral activity against Vaccinia tailpox mice model at dose 8 mg/kg (tested on 19 mice - Experiment 2). It counts as functional.
Experiment [8] has as its system Mus musculus. As to the kind of experiment: In vivo anti-viral activity against Vaccinia tailpox mice model at dose 4 mg/kg (tested on 20 mice - Experiment 2). It counts as functional.
Experiment [9] deals with Mus musculus. As to the kind of experiment: In vivo anti-viral activity against Vaccinia tailpox mice model at dose 8 mg/kg (tested on 20 mice - Experiment 1). Type of experiment: functional.
Experiment [10] concerns Vaccinia virus. Nature of the experiment: Viral rating activity against vaccinia viral strain Lederle CA in vero cell line. It counts as functional, Orthopoxvirus vaccinia. The essentials: as §3
The subject of experiment [11] is Human respirovirus 3. Nature of the experiment: Inhibitory dose against Parainfluenza type 3 viral strain Huebner C243 in H.Ep-2 cell line. Type of experiment: functional. Particulars: Human respirovirus 3, HEp-2; read-out: ID50 (the source's name).
Experiment [12] is described as follows: Ratio of minimum toxic compound concentration to inhibitory dose against yellow fever viral strain Asibi in vero cell line. Type of experiment: functional. The essentials:
as §1

For experiment [13], the system named is Vesicular stomatitis virus. Described as §2. It counts as functional. The essentials:
as §3
The source holds these as a separate data set.

The test system of experiment [14] is Yellow fever virus. As to the kind of experiment: Inhibitory dose against yellow fever viral strain Asibi in vero cell line. Particulars: read-out: ID50 (the source's name). It counts as functional.
Experiment [15] deals with Yellow fever virus. As to the kind of experiment: Viral rating of activity against yellow fever viral strain Asibi in vero cell line. Type of experiment: functional. A digest of the protocol:
as §3

The test system of experiment [16] is Mus musculus. As to the kind of experiment: In vivo anti-viral activity against Vaccinia tailpox mice model at dose 300 mg/kg (tested on 20 mice - Experiment 2). Type of experiment: functional.
Experiment [17] in a line: Ratio of minimum toxic compound concentration to inhibitory dose against vaccinia viral strain Lederle CA in vero cell line. Type of experiment: functional. The essentials: as §1
Experiment [18] has as its system Mus musculus. Nature of the experiment: In vivo anti-viral activity against Vaccinia tailpox mice model at dose 300 mg/kg (tested on 20 mice - Experiment 1). It counts as functional.
The test system of experiment [19] is Vaccinia virus. Nature of the experiment: Inhibitory dose against vaccinia viral strain Lederle CA in vero cell line. Type of experiment: functional, Orthopoxvirus vaccinia.

In the case of `Nc1nccc2c1ncn2[C@@H]1C[C@H](CO)[C@@H](O)[C@H]1O` [3-DEAZAARISTEROMYCIN A], the Selectivity index in experiment [1] is 3.6 and 3.8 and 7.2. Moreover, the VR in experiment [2] is 3.1 and 3.2 and 3.5 and 3.3.

`Nc1nccc2c1ncn2C1C=C(CO)C(O)C1O` (stereo not drawn) [3-DEAZANEPLANOCIN A]: the Selectivity index in experiment [3] came out at 2; in [12], 0.3. Besides, the VR was 3.6 with Human respirovirus 3 [4]; 2.9 in the experiment with Yellow fever virus [5]; 3.1 and 5.4 and 4.5 with Vaccinia virus [10]; 3.6 and 4.2 in experiment [13]; 4.7 in experiment [2]. In addition, the ID50 in experiment [6] is 0.07 mg/L and 0.2 mg/L. Besides, the IC50 in experiment [6] (read-out: ID50 (the source's name)) was found to be 0.3 mg/L (≈ 1.14 µM); with Human respirovirus 3 [11], 0.05 mg/L (≈ 0.191 µM); with Yellow fever virus [14], 1 mg/L (≈ 3.81 µM). In addition, the Protection in the experiment with Mus musculus [7] is given as 84%; with Mus musculus [8], 82%; in the experiment with Mus musculus [9] it was 74%.

Turning to `NC(=O)c1ncn([C@@H]2O[C@H](CO)[C@@H](O)[C@H]2O)n1` [RIBAVIRIN], the Selectivity index in experiment [3] amounted to 5.7. The compound also came in with a VR in the experiment with Human respirovirus 3 [4] of 2.5. Moreover, the IC50 in the experiment on Human respirovirus 3 [11] came out at 17.5 mg/L (≈ 71.7 µM).

In turn, `c1c[se]cn1` [SELENAZOLE] showed a VR in the experiment on Yellow fever virus [15] of 2.4. Also, in experiment [12], the Selectivity index is on record as 1. Besides, the IC50 in the experiment on Yellow fever virus [14] amounted to 3.3 mg/L (≈ 25 µM).

On to `Nc1ncnc2c1ncn2[C@@H]1O[C@H](CO)[C@@H](O)[C@@H]1O` [VIDARABINE], for which the Protection in the experiment with Mus musculus [16] was determined as 88%; in the experiment on Mus musculus [18], 56%. In [17], the Selectivity index is 16.3 and 32.2 and 17.9. Also, the VR in the experiment on Vaccinia virus [10] is 3.7 and 4.2 and 3.6. For the same compound, the ID50 in the experiment with Vaccinia virus [19] was 1 mg/L and 1.8 mg/L. The IC50 in the experiment with Vaccinia virus [19] (Orthopoxvirus vaccinia, Vero, read-out: ID50 (the source's name)) was 2 mg/L (≈ 7.48 µM).
